Measurements reported in ChEMBL document CHEMBL4428026, “Discovery of New Monocarbonyl Ligustrazine-Curcumin Hybrids for Intervention of Drug-Sensitive and Drug-Resistant Lung Cancer” (J Med Chem, 2016).
pIC50: −log10 of the molar value. The source made the active and inactive calls. The rule behind the calls is not given here.

Legend:
A549/CDDP [1] = test: Inhibition of NFkappaB phosphorylation in human A549/CDDP cells at 0.6 to 1.2 uM after 24 hrs by Western blot method; format: cell-based
In short: (§1)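 Cells were plated at 1 × 10^6/well overnight, then treated 24 h with vehicle DMSO (0.1%, v/v) or compound (A549, 2.1 or 4.2 µM; A549/DDP, 0.6 or 1.2 µM). Lysis was at 4 °C. Lysates were run on SDS-PAGE (7.5% gel, 20 µg/lane) and immunoblotted with ECL detection; phospho-Akt Ser473 and phospho-ERK Thr202/Tyr204 were probed. Bands were normalized to GAPDH (TrxR, Trx) or β-actin. Three independent experiments were run.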

[2] = molecular target: T1, ATP-dependent translocase ABCB1 (Homo sapiens, UniProt P08183); test: Inhibition of P-gp in human A549/CDDP cells assessed as accumulation of rhodamine 123 at 0.03 to 1.2 uM by flow cytometry; format: cell-based
In short: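 A549/DDP cells were treated with compound (0.03-1.2 µM), with verapamil as the reference P-gp inhibitor. Intracellular rhodamine 123 accumulation was measured by flow cytometry.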

[3] = Toxicity in BALB/c nude mouse xenografted with human A549/CDDP cells assessed as body weight at 20 mg/kg, ip administered daily for 15 consecutive days measured on day 15 (reference value: 21 +/- 1.28 g); format: organism-based; settings: in vivo
A549/CDDP [4] = test: Effect on ERK expression in human A549/CDDP cells at 0.6 to 1.2 uM after 24 hrs by Western blot method; format: functional, cell-based; in short: as §1
A549/CDDP [5] = test: Anticancer activity against human A549/CDDP cells xenografted in BALB/c nude mouse assessed as tumor growth inhibition at 40 mg/kg, ip administered daily for 15 consecutive days measured every 3 days; format: functional; settings: 15 days, read-out: TGI
In short: (§2)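 Both sexes of athymic BALB/c nude mice (4-5 weeks) were inoculated subcutaneously with A549/DDP cells (1 × 10^7/mouse). Once tumors reached 180-200 mm3, mice were randomized (n = 8). They received ip dosing daily for 15 consecutive days, with vehicle PBS/DMSO/cremophor-EL (8:1:1). Tumors were measured by caliper and volume was taken as width2 × length/2. Growth inhibition was taken from tumor weight (w/w).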

A549/CDDP [6] = test: Antiproliferative activity against human A549/CDDP cells after 72 hrs by MTT assay; format: functional, cell-based
In short: (§3)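 Cells (A549, A549/DDP, SPC-A-1, LTEP-G-2, non-tumor bronchial epithelial HBE) were exposed in triplicate to vehicle or compound for 72 h. MTT (5 mg/mL in PBS) was then added for 4 h, formazan was dissolved in DMSO, and absorbance was read at 570 nm. IC50 values were derived from viability.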

[7] = Acute toxicity in ICR mouse assessed as mortality at 450 mg/kg, ip; format: organism-based; settings: in vivo
In short: (§4)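 Male and female ICR mice (7 weeks), randomized, 10 per group, given one intraperitoneal dose at 200, 250, 300, 350, 400 or 450 mg/kg. Animals were watched for abnormal behaviour and deaths up to two weeks. Deaths were tallied at 1 h, 4 h, day 3 and days 4-14, with survival on day 14. LD50 was calculated with 95% confidence limits.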

[8] = molecular target: T1, ATP-dependent translocase ABCB1; test: Inhibition of P-gp ATPase activity in human A549/CDDP cells at 40 uM by luminescence assay (reference value: 706683 +/- 23554 RLU); format: cell-based
Thioredoxin reductase = Thioredoxin reductase (Homo sapiens, UniProt Q16881+Q9NNW7+Q86VQ6); test: Inhibition of thioredoxin reductase in human A549 cells by DTNB dye based microplate spectrophotometry; format: cell-based
In short: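 A549 or A549/DDP cells were treated with varying compound concentrations for 24 h, then harvested, homogenized and centrifuged. Protein (50 µg) was reacted in triplicate with NADPH and DTNB in TE buffer at 37 °C for 1 h, and TNB was read at 412 nm. Activity was taken from a purified-TrxR standard curve, and IC50 was derived.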

A549/CDDP [9] = test: Induction of apoptosis in human A549/CDDP cells assessed as decrease in Bcl2 expression at 0.6 to 1.2 uM after 24 hrs by Western blot method; format: functional, cell-based; in short: as §1
A549 [10] = test: Induction of ROS generation in human A549 cells 2.1 to 4.2 uM after 60 mins by DHE staining-based fluorescence assay in presence of NAC; format: functional, cell-based
A549/CDDP [11] = test: Induction of ROS generation in human A549/CDDP cells 2.1 to 4.2 uM after 60 mins by DHE staining-based fluorescence assay; format: functional, cell-based
In short: (§5)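 A549 or A549/DDP cells were treated in triplicate for 60 min with vehicle DMSO (0.1%, v/v) or a range of compound concentrations. Cells were stained with dihydroethidium, and intracellular ROS fluorescence was read on a microplate reader at 300 and 610 nm. Three independent experiments were run.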

A549/CDDP [12] = test: Anticancer activity against human A549/CDDP cells xenografted in BALB/c nude mouse assessed as tumor growth inhibition at 20 mg/kg, ip administered daily for 15 consecutive days measured every 3 days; format: functional; settings: read-out: TGI; in short: as §2
[13] = Acute toxicity in ICR mouse assessed as mortality at 200 to 450 mg/kg, ip measured at 1 hr post treatment; format: organism-based; settings: in vivo; in short: as §4
A549 [14] = test: Effect on NFkappaB expression in human A549 cells at 2.1 to 4.2 uM after 24 hrs by Western blot method; format: functional, cell-based; in short: as §1
A549 [15] = test: Induction of ROS generation in human A549 cells 2.1 to 4.2 uM after 60 mins by DHE staining-based fluorescence assay; format: functional, cell-based; in short: as §5
A549 [16] = test: Decrease in Trx expression in human A549 cells at 2.1 to 4.2 uM after 24 hrs by Western blot method; format: functional, cell-based; in short: as §1
[17] = Toxicity in BALB/c nude mouse xenografted with human A549/CDDP cells assessed as body weight at 20 mg/kg, ip administered daily for 15 consecutive days measured on day 1 (reference value: 19.3 +/- 1.55 g); format: organism-based; settings: in vivo
A549/CDDP [18] = test: Induction of apoptosis in human A549/CDDP cells assessed as increase in cleaved PARP level at 0.6 to 1.2 uM after 24 hrs by Western blot method; format: functional, cell-based; in short: as §1
[19] = Acute toxicity in ICR mouse assessed as survival at 200 mg/kg, ip measured on day 14; format: organism-based; settings: in vivo; in short: as §4
A549 [20] = test: Induction of apoptosis in human A549 cells assessed as increase in Bax to Bcl2 ratio at 2.1 to 4.2 uM after 24 hrs by Western blot method; format: functional, cell-based; in short: as §1
A549/CDDP [21] = test: Inhibition of ERK phosphorylation in human A549/CDDP cells at 0.6 to 1.2 uM after 24 hrs by Western blot method; format: cell-based; in short: as §1
[22] = Acute toxicity in ICR mouse assessed as survival at 400 mg/kg, ip measured on day 14; format: organism-based; settings: in vivo; in short: as §4
[23] = Acute toxicity in ICR mouse assessed as survival at 350 mg/kg, ip measured on day 14; format: organism-based; settings: in vivo; in short: as §4
A549 [24] = test: Antiproliferative activity against human A549 cells after 72 hrs by MTT assay; format: functional, cell-based; settings: A549, 72 h; in short: as §3

T1 sequence (P08183 whole entry): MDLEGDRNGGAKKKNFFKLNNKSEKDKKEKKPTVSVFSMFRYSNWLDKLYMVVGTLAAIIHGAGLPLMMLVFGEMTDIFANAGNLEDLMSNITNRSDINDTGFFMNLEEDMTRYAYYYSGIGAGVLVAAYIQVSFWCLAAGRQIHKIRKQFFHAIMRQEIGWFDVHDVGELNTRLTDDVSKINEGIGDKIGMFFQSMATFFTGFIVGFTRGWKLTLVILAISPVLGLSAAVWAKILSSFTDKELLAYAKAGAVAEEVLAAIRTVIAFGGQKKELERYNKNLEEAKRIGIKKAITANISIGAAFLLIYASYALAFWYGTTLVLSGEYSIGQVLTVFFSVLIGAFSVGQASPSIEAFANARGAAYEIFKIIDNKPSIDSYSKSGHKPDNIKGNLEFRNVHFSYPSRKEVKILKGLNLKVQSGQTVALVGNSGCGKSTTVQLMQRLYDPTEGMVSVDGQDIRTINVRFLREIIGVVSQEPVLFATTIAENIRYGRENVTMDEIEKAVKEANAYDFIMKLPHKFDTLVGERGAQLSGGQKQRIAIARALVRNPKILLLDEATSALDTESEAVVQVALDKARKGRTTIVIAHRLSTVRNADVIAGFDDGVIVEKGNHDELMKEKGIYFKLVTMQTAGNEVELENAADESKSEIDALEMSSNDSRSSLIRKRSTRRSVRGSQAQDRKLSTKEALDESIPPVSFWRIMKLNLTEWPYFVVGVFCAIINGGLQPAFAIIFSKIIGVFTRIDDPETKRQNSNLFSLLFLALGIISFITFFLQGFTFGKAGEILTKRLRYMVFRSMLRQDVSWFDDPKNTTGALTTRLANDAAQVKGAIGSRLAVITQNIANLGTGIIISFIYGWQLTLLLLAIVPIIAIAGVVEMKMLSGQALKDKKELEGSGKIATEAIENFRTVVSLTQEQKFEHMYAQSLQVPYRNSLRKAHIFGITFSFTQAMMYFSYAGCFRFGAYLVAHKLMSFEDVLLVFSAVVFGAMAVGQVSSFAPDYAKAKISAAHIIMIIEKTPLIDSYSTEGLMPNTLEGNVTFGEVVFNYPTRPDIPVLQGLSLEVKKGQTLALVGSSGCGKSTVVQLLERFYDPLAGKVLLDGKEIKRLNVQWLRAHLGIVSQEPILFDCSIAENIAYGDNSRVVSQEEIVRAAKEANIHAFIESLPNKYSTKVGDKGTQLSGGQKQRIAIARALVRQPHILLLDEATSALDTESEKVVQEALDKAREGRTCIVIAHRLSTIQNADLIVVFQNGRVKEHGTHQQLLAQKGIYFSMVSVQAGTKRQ

## COc1cc(/C=C/C(=O)/C=C/c2nc(C)c(C)nc2C)ccc1O
A549/CDDP [1]
  inhibition: Active
[2]
  inhibition (INH): Active
[3]
  Activity: 18.6 g
A549/CDDP [4]
  Activity: inactive
A549/CDDP [5]
  inhibition in vivo at 40 mg/kg: 67%
A549/CDDP [6]
  pIC50: 6.22
[7]
  Activity: Toxic
[8]
  Activity: 761592 RLU
Thioredoxin reductase
  IC50: 1490 nM
A549/CDDP [9]
  Activity: Active
A549 [10]
  Activity: inactive
A549/CDDP [11]
  Activity: Active
A549/CDDP [12]
  inhibition in vivo at 20 mg/kg: 36%
[13]
  Activity: Non-Toxic
A549 [14]
  Activity: inactive
A549 [15]
  Activity: Active
A549 [16]
  Activity: Active
[17]
  Activity: 18.3 g
A549/CDDP [18]
  Activity: Active
[19]
  survival at 14 day: 90%
A549 [20]
  Activity: Active
A549/CDDP [21]
  inhibition: Active
[22]
  survival at 14 day: 10%
[23]
  survival at 14 day: 30%
A549 [24]
  pIC50: 5.66
